DDE Tn6 FP inh: inhibitors of Tn6 peptide binding to human fibrin DD(E). inhibition, % at 8.3 µM. Fibrin DD(E) TRITC-Tn6 fluorescence polarization displacement. P02675. 0.21% of 370,000 active;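 active = inhibition above a per-campaign cutoff: mean of compounds within control limits plus 3 SD, cut at about 15% in these data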
Target sequence (P02675 whole entry, looked up): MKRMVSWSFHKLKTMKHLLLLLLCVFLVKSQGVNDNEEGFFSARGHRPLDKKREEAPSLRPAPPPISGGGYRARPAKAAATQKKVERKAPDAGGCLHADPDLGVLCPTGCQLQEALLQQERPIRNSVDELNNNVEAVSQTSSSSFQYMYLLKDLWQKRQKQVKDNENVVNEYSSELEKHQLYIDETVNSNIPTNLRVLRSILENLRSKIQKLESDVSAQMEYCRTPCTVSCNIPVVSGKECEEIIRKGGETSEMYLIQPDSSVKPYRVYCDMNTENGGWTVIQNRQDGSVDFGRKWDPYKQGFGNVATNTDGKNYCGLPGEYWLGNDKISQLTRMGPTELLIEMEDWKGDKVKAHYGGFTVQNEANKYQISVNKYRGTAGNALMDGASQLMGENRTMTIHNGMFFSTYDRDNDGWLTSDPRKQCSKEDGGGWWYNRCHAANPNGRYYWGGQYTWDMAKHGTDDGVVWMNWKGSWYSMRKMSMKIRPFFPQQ
TCR-CD3 inh: blocks the human TCR-CD3 interaction; AID 651800; 0.37% of 360,000 active; TAMRA-labeled TCR probe fluorescence, biochemical; inhibition, % at 9.4 µM; in the data active = inhibition above about 19%;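 also: recombinant mutant TCR 2C K166C tagged with TAMRA read by polarization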
SIAE inh: inhibitors of human sialic acid acetylesterase SIAE; Q9HAT2; SIAE FP-Rh probe binding, fluorescence polarization; 0.69% of 370,000 active; inhibition, % at 9.66 µM; AID 1053197;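 active = inhibition above a cutoff: mean of compounds within the control limits plus 3 SD of those, cut at about 17% in these data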
mABHD4 FP: inhibitors of mouse ABHD4. 0.54% of 370,000 active. purified mABHD4, FP-Rh probe fluorescence polarization. AID 720543. inhibition, % at 8.92 µM;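 active = inhibition exceeding the mean over every tested compound plus 3 SD, cut at about 30% in these data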
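Assay system: wild-type mouse ABHD4 protein; compound: single nominal dose of 8.92 µM, 0.89% DMSO final; schedule: 45 min + 60 min at 25 °C; measured by: FP readout, ex 525 nm / em 598 nm; evaluation: % inhibition of FP-Rh probe binding versus controls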
DDE Tn7 FP inh: inhibitors of Tn7 peptide binding to human fibrin DD(E). P02675. FP displacement of FITC-Tn7 peptide from fibrin DD(E); 0% = median of compound wells per plate. inhibition, % at 8.3 µM. 0.13% of 370,000 active;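 active = inhibition above the mean of compounds falling within the control limits plus 3 SD of them, cut at about 14% in these data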
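Assay system: human fibrin DD(E) protein / Input: 2 µM fibrin DD(E) / Benchmarks: high control of 10 µM Aha-Tn7 peptide / Measured by: fluorescence polarization of the labelled Tn7 tracer / Medium: Tris buffer with calcium and detergent, pH 7.8 / Timing: 10 min compound pre-incubation, 3 h probe incubation at room temperature / Repeats: one replicate per compound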
HTRA1 inh: inhibitors of human serine peptidase HTRA1. 0.5% of 340,000 active. inhibition, % at 5.96 µM. Q92743. recombinant HTRA1, FP-rhodamine activity-based probe, fluorescence polarization; in the data active = inhibition above about 36%
SIAE inh conf: confirmation of human SIAE inhibitors; shares compounds with SIAE inh; SIAE FP-Rh activity-based probe, fluorescence polarization; inhibition, % at 9.66 µM; 13% of 2,300 active; AID 1117263;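 active = mean inhibition of the replicates above the hit cutoff set in the primary screen, cut at about 17% in these data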;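 also: inhibitors lower polarization as more probe stays unbound to SIAE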
Each line names hits and unclear results; the compound was inactive in the other large screens (follow-up assays come after a bar, where shown). An excerpt weighted towards active compounds, which were near 1.8% of everything screened.

CCOC(=O)[C@@]12CN(C(=O)OC(C)(C)C)CC=C1N(Cc1ccc(OC)cc1)C(=O)[C@H]2CC(=O)N1CCSCC1	none (no result: TCR-CD3 inh, HTRA1 inh)
O=C1C(Cl)=C(N2CCCCC2)C(=O)N1Cc1ccccc1	SIAE inh 18 | SIAE inh conf inactive
COCc1cn(-c2ccc3c(c2)[C@]2(CC(=O)N(C)C2c2ccccc2)C(=O)N3CC(C)C)nn1 (stereo partly drawn)	none (no result: TCR-CD3 inh, HTRA1 inh)
CCCCN1CCN(C(=O)c2ccc(CNC(=O)c3cccc(Br)c3)cc2)CC1	none (no result: TCR-CD3 inh, HTRA1 inh)
COC(=O)[C@]12C[C@H](CC(=O)NCCCN3CCCC3=O)C(=O)N(Cc3ccco3)C1=C[C@H](COCc1ccccc1)O[C@@H]2C	none (no result: TCR-CD3 inh, HTRA1 inh)
C[C@H]1[C@H](N(C)C)CC[C@@]23CCCN2C(=O)CCC[C@@H]13	none (no result: TCR-CD3 inh, HTRA1 inh)
Cc1cc(N=Cc2c(O)n(-c3cccc(C(F)(F)F)c3)c(=O)c3ccccc23)no1	SIAE inh 21.2 | SIAE inh conf inactive
COc1ccc(OC)c([N+](=O)[O-])c1C(N)=O	SIAE inh 33 | SIAE inh conf inactive
COc1cc(NC(=O)CSc2nc(C)cc(=O)[nH]2)cc(OC)c1	none (no result: TCR-CD3 inh, HTRA1 inh)
O=C1CC(c2ccc(F)cc2)C(n2cncn2)C(O)=C1C1NCCc2ccccc21 (stereo not drawn)	SIAE inh 26 | SIAE inh conf inactive
C[C@@H]1CCCCO[C@@H](CN(C)Cc2ccc(C(F)(F)F)cc2)[C@@H](C)CN([C@H](C)CO)C(=O)c2cc(N(C)C)ccc2O1	SIAE inh 21.6 | SIAE inh conf inactive
CCOCCCNC(=S)Nc1ccc2nc(N3CCOCC3)cc(C)c2c1	SIAE inh 17 | SIAE inh conf inactive
COc1ccc(NS(=O)(=O)c2cc(N=Nc3c(O)[nH]c(=O)[nH]c3=O)ccc2OC)cc1Br	none
O=S1(=O)c2ccc(Br)cc2OC[C@H](Cc2ccccc2)N1Cc1cn(Cc2ccc(C(F)(F)F)cc2)nn1	none (no result: TCR-CD3 inh, HTRA1 inh)
CCOC(=O)COc1cc(N2C(=O)CSCC2=O)c(Cl)cc1Cl	SIAE inh 71 | SIAE inh conf inactive
O=C(CCc1ccccc1-c1ccccc1CCNC(=O)COCc1ccccc1)NCc1ccccc1	none (no result: TCR-CD3 inh, HTRA1 inh)
CC(C)Cn1c(SCC(=O)c2ccc(Cl)s2)nnc1-c1ccco1	SIAE inh 25 | SIAE inh conf inactive
COC(=O)[C@]12C[C@H](CC(=O)N3CCC(c4ccccc4)CC3)C(=O)N(Cc3cccc4ccccc34)C1=C[C@H](COCc1ccccc1)O[C@@H]2C	none (no result: TCR-CD3 inh, HTRA1 inh)
COc1ccc(CN2C(C(=O)NCC(C)C)CSCCS2(=O)=O)cc1 (stereo not drawn)	none (no result: TCR-CD3 inh, HTRA1 inh)
CCOc1ccc(-n2c(SCC(=O)Nc3ccc4c(c3)OCCO4)nnc2-c2ccncc2)cc1	none (no result: TCR-CD3 inh, HTRA1 inh)
O=[N+]([O-])c1ccccc1/C=N/n1c(-c2cccnc2)n[nH]c1=S	SIAE inh 17.2 | SIAE inh conf inactive
Nc1cc2ccccc2cc1NS(=O)(=O)N1CCCCC1	none (no result: HTRA1 inh)
Cc1ccc(S(=O)(=O)Nc2c(C)n(C)n(-c3ccccc3)c2=O)cc1C(=O)OC(C)C(=O)N(C)c1ccccc1 (stereo not drawn)	SIAE inh 21.2 | SIAE inh conf inactive
O=C(COc1ccc2ccc(=O)oc2c1)NC1CCCC1	none
CCCCSCCCNC(=O)CS(=O)Cc1nc(-c2cccc(C)c2)oc1C (stereo not drawn)	none
CC(=O)C1(C(=O)Nc2cc(C)cc(C)c2)CC(c2ccccn2)=NO1 (stereo not drawn)	none (no result: TCR-CD3 inh, HTRA1 inh)
COc1ccc(Nc2nc(C)nc3c2nnn3Cc2ccccc2)cc1OC	SIAE inh 17 | SIAE inh conf inactive
O=C(c1ccc(N2C(=O)CCC2=O)cc1)N1CCCSC1=Nc1ccccc1	SIAE inh 29 | SIAE inh conf inactive
CCn1c(SCC(=O)Nc2ccc(OC)c(OC)c2)nc2c(c1=O)SCC2	SIAE inh 19 | SIAE inh conf inactive
C/C(=C\C(=O)c1ccccc1)Nc1ccc(Br)c(Cl)c1	SIAE inh 18 | SIAE inh conf inactive
Nc1ncnc2c1ncn2[C@@H]1O[C@H](C(=O)N[C@@H](CCc2ccccc2)C(=O)N2CCN(CC(=O)N3CCCC3)CC2)[C@@H](O)[C@H]1O	SIAE inh 29 (no result: HTRA1 inh) | SIAE inh conf 121
NC(=O)C1CCN(c2ncc(Br)s2)CC1	SIAE inh 21 (no result: TCR-CD3 inh, HTRA1 inh) | SIAE inh conf inactive
O=C(Nc1ccccc1)Nc1csc2ccccc12	SIAE inh 18 (no result: HTRA1 inh) | SIAE inh conf inactive
CCOC(=O)CC[C@H]1CC[C@]2(CCCN(C(=O)c3cccnc3)C2)O1	SIAE inh 30 (no result: TCR-CD3 inh, HTRA1 inh) | SIAE inh conf inactive
Nc1ncnc2c1ncn2[C@@H]1O[C@H](C(=O)NCCc2ccc(F)cc2)[C@@H](O)[C@H]1O	SIAE inh 23 (no result: HTRA1 inh) | SIAE inh conf 22
COC(=O)C1=C(C)N(C)C(=NCc2ccc3c(c2)OCO3)NC1c1ccc(F)cc1 (stereo not drawn)	none (no result: HTRA1 inh)
Cc1ccc(CNc2ccc3c(c2)ncn3C)cc1	none
O=C(c1ccccc1Oc1ccccc1)N1CCC(Oc2cccnc2)CC1	SIAE inh 20 (no result: TCR-CD3 inh, HTRA1 inh) | SIAE inh conf inactive
COc1ccc(C(=O)/C=C(\Nc2ccc(F)cc2)c2ccc(OC)cc2OC)c(OC)c1	none (no result: TCR-CD3 inh, HTRA1 inh)
O=C(CSc1nnc(-c2ccccc2)n1-c1ccccc1)NN=C/C=C\c1ccccc1[N+](=O)[O-]	none (no result: TCR-CD3 inh, HTRA1 inh)
COc1ccc(-c2nc3cc(C)ccn3c2NCC2CCCO2)cc1OC (stereo not drawn)	none
O=C(OCC(=O)N1CCCCC1)c1cc2ccccc2cc1O	none
COc1ccc(O)c(/C=N/NC(=S)NCCc2ccccc2)c1	SIAE inh 18 | SIAE inh conf inactive
COc1ccc(CNc2ccc3c(c2)ncn3C)cc1OC	SIAE inh 17.8 | SIAE inh conf inactive
Cc1ccc(S(=O)(=O)N2CC3(COC(C)(C)OC3)C[C@H]2CON2C(C)(C)CCCC2(C)C)cc1	none (no result: TCR-CD3 inh, HTRA1 inh)
O=Cc1cc(N=Nc2ccc(S(=O)(=O)O)cc2)ccc1O	none
COc1cccc(CCNC(=O)CC2C(=O)NCCN2CC(C)(C)C)c1 (stereo not drawn)	SIAE inh 17 | SIAE inh conf inactive
O=C(C(=O)N1CCC(CNS(=O)(=O)c2cccc(C(F)(F)F)c2)CC1)c1cc2ccccc2o1	none (no result: HTRA1 inh)
O=C(NCc1ccc(Cl)cc1)c1cc2ccccn2n1	SIAE inh 54 | SIAE inh conf inactive
CN(C)c1ccc(C2SCCN2C(=O)c2ccc([N+](=O)[O-])cc2)cc1 (stereo not drawn)	SIAE inh 19 | SIAE inh conf inactive
COc1ccc(N2CCN(C(=O)CN3CCN(c4nc(-c5ccc(F)cc5)cs4)CC3)CC2)cc1	SIAE inh 28 | SIAE inh conf inactive
Cc1cc(Nc2ccc(Cl)c(C(F)(F)F)c2)cc(=O)n1-c1ccc(Cl)c(C(F)(F)F)c1	none (no result: HTRA1 inh)
C=CCN1CCN(Cc2cnc(Cl)s2)CC1	none
CCCCCN1CCCCC(NC(=O)Cc2ccccc2)C1=O (stereo not drawn)	none (no result: TCR-CD3 inh, HTRA1 inh)
Cc1cc(C)cc(N/C(N)=N/c2nc(C)cc(C)n2)c1	SIAE inh 23 | SIAE inh conf inactive
COc1ccc(CNC(=O)O[C@H]2CC[C@@]34CCCN3C(=O)CCC[C@H]4[C@H]2C)cc1OC	none (no result: TCR-CD3 inh, HTRA1 inh)
COc1ccc(CCNC(=O)COC(=O)c2ccc(Br)o2)cc1OC	none

Source: PubChem BioAssay (The Scripps Research Institute Molecular Screening Center)
